The IC50 is the point on the concentration scale where inhibition reaches its midpoint.

One data set deals with U2OS cells. Description: BRDU incorporation cell cycle assay. The format is cell-based, human. The method, boiled down: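 U2OS cells in DMEM with 10% FBS were seeded at 1×10^5/ml. After 12 h, they got test compound (50 μM) with or without doxorubicin (5 μM); DMSO and untreated cells were controls. BrdU was added for the 24 h treatment. Cells were fixed, probed with anti-BrdU antibody, then peroxidase. Colour was developed with TMB, stopped, and read as OD at 450 nm.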

Data set [1] concerns p53-dependent p21 luciferase activity. Description: p21 luciferase assay of doxorubicin-induced p53 activation in U2OS cells. The format is cell-based, human.
Data set [2] deals with p53. Nature of the data set: western blot analysis of doxorubicin-treated U2OS cells. The format is cell-based, human. The method, boiled down: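 U2OS cells were grown in DMEM with 10% FBS and antibiotics, then exposed 24 h to doxorubicin ± test compound (50 or 100 μM). Lysates were sonicated and cleared at 14,000 rpm for 30 min at 4°C. 30–50 μg protein was run on SDS-PAGE and moved to nitrocellulose, blocked in 5% milk/PBS, probed with primary then HRP secondary (60 min, RT), and developed by ECL.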
(A western blot detects proteins with antibodies after separation by electrophoresis.)

The next data set concerns the target p53 binding to CBP (Homo sapiens, UniProt Q92793). Description: HA-CBP and Flag-p53 pull-down assay in HEK 293T cells. It counts as cell-based. Particulars: HA-CBP and Flag-p53 over-expressed in 293T cells, doxorubicin treatment. The method, boiled down:
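HEK 293T cells were co-transfected with HA-CBP and Flag-p53 (Fugene 6), then treated with test compound at several concentrations, with or without doxorubicin. CBP was immunoprecipitated on HA-agarose beads. Co-precipitated p53 was detected by western blot with anti-Flag antibody.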

The next data set deals with p53 target genes. Description: RT-PCR array analysis of p53 target genes in U2OS cells. It counts as cell-based, human.
Data set [3] has as its system primary neonatal rat cardiomyocytes. Description: TUNEL apoptosis assay in cardiomyocytes. The format is cell-based. The procedure, abridged: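 Ventricular myocytes came from 1–2-day-old Sprague-Dawley rats: trypsin overnight at 4°C, collagenase 45 min at 37°C, two preplating rounds. Cells were grown in DMEM/F12 with 10% horse serum and 5% FCS, switched after 48 h to DMEM/F12 with 1% ITS and 0.1% BSA. Doxorubicin was given 24 h ± test compound. Cells on coverslips were fixed in 4% PFA/PBS, permeabilised with 0.5% Tween 20 for 10 min, and TUNEL-labelled with FITC-nucleotide. Triplicates on three days.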

Data set [4] deals with p53. Description: immunoblot of doxorubicin-treated cardiomyocytes. The format is cell-based. Particulars: primary neonatal rat cardiomyocytes. The method, boiled down: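 Neonatal rat ventricular myocytes (1–2-day-old Sprague-Dawley pups) were isolated by trypsin then collagenase digestion and enriched by two preplating rounds. They were cultured in DMEM/F12 with 10% horse serum and 5% FCS, then after 48 h in DMEM/F12 with 1% ITS and 0.1% BSA. Cells were exposed to doxorubicin with or without test compound and immunoblotted for activated p53 and H2AX Ser139 phosphorylation.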

The next data set deals with CBP/p300. The format is biochemical. Particulars: histone H3 peptide substrate; data not shown.
Setting [5] is: U2OS cells, 50 or 100 μM, 24 hours.
[6] abbreviates: nuclear extracts from U2OS cells.

Chain of p53 binding to CBP (Q92793 whole entry): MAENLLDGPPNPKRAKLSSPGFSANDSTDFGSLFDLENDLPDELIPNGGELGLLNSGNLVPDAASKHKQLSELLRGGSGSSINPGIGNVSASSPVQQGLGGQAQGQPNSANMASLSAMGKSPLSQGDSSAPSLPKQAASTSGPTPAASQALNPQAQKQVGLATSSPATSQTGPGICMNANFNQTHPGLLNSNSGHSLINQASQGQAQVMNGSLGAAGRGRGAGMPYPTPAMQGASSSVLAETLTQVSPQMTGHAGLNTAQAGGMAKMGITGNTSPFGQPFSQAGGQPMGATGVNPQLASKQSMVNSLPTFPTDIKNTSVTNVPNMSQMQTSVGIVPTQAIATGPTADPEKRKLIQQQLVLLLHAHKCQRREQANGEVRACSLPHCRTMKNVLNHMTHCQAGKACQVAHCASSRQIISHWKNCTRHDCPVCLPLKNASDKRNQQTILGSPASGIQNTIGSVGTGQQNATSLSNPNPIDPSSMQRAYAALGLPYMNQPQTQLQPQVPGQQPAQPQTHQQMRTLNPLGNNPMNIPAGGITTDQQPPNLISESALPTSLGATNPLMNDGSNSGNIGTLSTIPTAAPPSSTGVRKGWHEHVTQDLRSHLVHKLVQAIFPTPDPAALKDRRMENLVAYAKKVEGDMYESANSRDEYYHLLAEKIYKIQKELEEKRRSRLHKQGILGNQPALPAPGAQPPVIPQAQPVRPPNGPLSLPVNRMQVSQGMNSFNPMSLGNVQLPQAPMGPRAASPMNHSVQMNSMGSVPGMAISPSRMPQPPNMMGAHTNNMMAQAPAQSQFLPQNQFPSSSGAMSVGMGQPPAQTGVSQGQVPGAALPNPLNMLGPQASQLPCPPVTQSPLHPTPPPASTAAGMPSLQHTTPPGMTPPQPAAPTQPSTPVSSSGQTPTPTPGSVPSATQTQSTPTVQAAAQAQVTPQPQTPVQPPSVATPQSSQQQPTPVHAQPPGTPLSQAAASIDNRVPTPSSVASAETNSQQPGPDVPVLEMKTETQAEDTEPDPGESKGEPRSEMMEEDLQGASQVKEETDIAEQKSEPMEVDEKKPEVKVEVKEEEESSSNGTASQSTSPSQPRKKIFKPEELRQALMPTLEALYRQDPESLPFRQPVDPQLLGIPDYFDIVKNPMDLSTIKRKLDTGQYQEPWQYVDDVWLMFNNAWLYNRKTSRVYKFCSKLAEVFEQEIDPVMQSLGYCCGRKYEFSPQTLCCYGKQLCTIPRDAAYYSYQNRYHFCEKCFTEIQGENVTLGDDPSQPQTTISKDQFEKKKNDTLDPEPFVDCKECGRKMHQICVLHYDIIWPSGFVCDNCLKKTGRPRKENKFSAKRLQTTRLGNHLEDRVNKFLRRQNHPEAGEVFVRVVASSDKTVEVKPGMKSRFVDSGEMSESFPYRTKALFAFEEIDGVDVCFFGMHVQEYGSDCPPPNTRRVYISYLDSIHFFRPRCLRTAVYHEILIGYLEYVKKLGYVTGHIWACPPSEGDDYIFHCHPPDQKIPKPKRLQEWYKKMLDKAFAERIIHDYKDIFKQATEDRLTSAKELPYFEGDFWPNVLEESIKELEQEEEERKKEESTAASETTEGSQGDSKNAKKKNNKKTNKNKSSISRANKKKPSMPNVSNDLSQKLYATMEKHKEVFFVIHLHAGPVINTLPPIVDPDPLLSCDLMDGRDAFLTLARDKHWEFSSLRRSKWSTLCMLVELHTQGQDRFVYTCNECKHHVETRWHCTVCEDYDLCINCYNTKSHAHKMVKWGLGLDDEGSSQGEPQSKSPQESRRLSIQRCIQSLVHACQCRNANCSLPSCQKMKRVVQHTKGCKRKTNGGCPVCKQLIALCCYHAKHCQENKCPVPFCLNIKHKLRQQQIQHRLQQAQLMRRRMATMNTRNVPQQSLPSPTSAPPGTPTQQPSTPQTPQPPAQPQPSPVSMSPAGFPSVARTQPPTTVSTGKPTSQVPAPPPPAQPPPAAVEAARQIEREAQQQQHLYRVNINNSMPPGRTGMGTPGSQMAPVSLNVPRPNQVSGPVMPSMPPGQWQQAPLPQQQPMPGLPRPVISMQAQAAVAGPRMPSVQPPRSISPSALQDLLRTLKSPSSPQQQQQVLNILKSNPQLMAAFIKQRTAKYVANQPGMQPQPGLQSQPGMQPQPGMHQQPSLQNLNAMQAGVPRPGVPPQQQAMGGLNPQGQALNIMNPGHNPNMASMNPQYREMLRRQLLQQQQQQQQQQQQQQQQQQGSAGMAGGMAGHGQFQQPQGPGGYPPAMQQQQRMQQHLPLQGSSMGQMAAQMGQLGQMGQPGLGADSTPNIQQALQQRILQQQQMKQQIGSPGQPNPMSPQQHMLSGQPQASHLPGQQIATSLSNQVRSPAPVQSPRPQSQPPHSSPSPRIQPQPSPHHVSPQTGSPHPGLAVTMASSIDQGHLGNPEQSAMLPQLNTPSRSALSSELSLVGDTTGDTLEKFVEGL

Take `COc1cccc2c1C(=O)c1c(O)c3c(c(O)c1C2=O)C[C@@](O)(C(=O)CO)C[C@@H]3O[C@H]1C[C@H](N)[C@H](O)[C@H](C)O1` [doxorubicin, reference compound]: in the data set with U2OS cells (doxorubicin treatment of U2OS cells), the “decrease of BRDU incorporation” value stood at 45%.
With `Cc1cc(N=Nc2cc(S(=O)(=O)O)c(C)cc2C)c(N)cc1O` [Ischemin / MS120, 5-(2-amino-4-hydroxy-5-methyl-phenylazo)-2,4-dimethyl-benzenesulfonic acid], in data set [1] (Homo sapiens, U2OS, read-out: IC50 inhibition of p53-induced p21 activation), the IC50 worked out at 5 µM. The “suppression of p21 expression” value in data set [1] (U2OS cells, doxorubicin, 50 μM) was “nearly completely suppresses”. Moreover, the “prevention of doxorubicin-induced cell cycle arrest (BRDU incorporation)” value in the data set with U2OS cells (50 μM compound, doxorubicin 5 μM, U2OS cells, 24 hours) is recorded as “almost completely prevented”. In the data set on U2OS cells (U2OS cells, 50 μM), the “toxicity to the cells” value is given as “not toxic”. Further, in the data set on p53 [2] (setting [5]), the “expression of p53 target genes p21, PUMA and 14-3-3s induced by doxorubicin” value is “significantly decreased”; the “levels of p53 protein, p53S15p and p53K382ac induced by doxorubicin” value was “marked reduction”. Moreover, the “level or functional phosphorylation state of ATM and CHK1” value with p53 [2] (U2OS cells, doxorubicin) is given as “did not affect”. Also, in the data set with p53 [2] (setting [6]), the “H3 acetylation at Lys9” value is given as “decrease” and the “histone H3 phosphorylation at Ser10” value is on record as “increase”. The “inhibition of p53 binding to CBP” value on p53 binding to CBP is recorded as “inhibiting in a dose-dependent manner”. For the same compound, the “doxorubicin-induced expression of p53 target genes (CCNE2, CCNG2, CDC2, CDC25A, CDKN1A, CDKN2A, GADD45A, E2F1, E2F3, PCNA, SESN1, SESN2)” value with p53 target genes is given as “differentially reduce”. Besides, in data set [3], the “toxicity of its own” value is on record as “no toxicity of its own”. The “inhibition of doxorubicin-induced apoptosis” value in data set [3] (doxorubicin 24 hours) is on record as “effectively inhibit”. The “doxorubicin induced p53 activation” value in the data set with p53 [4] is on record as “able to inhibit”. Further, the “H2AX phosphorylation at Ser139” value in the data set with p53 [4] (doxorubicin) was “did not alter”. Besides, the “direct inhibition of lysine acetyltransferase activity” value with CBP/p300 is listed as “ruled out”.
